Screening results: PubChem, several laboratories
PfM18AAP inh-1: PfM18AAP inhibitors, malaria aminopeptidase, primary screen, biochemical, QFRET, recombinant enzyme; inhibition, % at 7.35 µM; H-Glu-NHMec fluorogenic cleavage; actives 1.2% (n = 290,000);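 active = inhibition above the campaign mean inhibition over all tested compounds plus 3 SD, cut at about 28% in these data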;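 also: 0% = plate median of test compound wells and 100% = 2 mM ZnCl2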
EBNA-1 inhibitor: EBNA-1 DNA-binding inhibitors, primary screen, biochemical, fluorescence polarization; inhibition, % at 14.8 µM; actives 0.34% (n = 300,000); in the data active = inhibition above about 28%
Apaf-1 inh: inhibitors of human Apaf-1 apoptosome, primary screen, biochemical, DEVD-Rh110 fluorescence, uHTS; Apoptotic protease-activating factor 1 (Homo sapiens), O14727; reconstituted apoptosome caspase-3 activity; inhibition, % at 20 µM; actives 0.71% (n = 330,000); AID 489030, 2010; active = inhibition of at least 40% at 20 µM;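 also: plate controls were DMSO wells for no effect and DEVD-CHO caspase inhibitor wells for full effect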
Target sequence (O14727 whole entry, looked up): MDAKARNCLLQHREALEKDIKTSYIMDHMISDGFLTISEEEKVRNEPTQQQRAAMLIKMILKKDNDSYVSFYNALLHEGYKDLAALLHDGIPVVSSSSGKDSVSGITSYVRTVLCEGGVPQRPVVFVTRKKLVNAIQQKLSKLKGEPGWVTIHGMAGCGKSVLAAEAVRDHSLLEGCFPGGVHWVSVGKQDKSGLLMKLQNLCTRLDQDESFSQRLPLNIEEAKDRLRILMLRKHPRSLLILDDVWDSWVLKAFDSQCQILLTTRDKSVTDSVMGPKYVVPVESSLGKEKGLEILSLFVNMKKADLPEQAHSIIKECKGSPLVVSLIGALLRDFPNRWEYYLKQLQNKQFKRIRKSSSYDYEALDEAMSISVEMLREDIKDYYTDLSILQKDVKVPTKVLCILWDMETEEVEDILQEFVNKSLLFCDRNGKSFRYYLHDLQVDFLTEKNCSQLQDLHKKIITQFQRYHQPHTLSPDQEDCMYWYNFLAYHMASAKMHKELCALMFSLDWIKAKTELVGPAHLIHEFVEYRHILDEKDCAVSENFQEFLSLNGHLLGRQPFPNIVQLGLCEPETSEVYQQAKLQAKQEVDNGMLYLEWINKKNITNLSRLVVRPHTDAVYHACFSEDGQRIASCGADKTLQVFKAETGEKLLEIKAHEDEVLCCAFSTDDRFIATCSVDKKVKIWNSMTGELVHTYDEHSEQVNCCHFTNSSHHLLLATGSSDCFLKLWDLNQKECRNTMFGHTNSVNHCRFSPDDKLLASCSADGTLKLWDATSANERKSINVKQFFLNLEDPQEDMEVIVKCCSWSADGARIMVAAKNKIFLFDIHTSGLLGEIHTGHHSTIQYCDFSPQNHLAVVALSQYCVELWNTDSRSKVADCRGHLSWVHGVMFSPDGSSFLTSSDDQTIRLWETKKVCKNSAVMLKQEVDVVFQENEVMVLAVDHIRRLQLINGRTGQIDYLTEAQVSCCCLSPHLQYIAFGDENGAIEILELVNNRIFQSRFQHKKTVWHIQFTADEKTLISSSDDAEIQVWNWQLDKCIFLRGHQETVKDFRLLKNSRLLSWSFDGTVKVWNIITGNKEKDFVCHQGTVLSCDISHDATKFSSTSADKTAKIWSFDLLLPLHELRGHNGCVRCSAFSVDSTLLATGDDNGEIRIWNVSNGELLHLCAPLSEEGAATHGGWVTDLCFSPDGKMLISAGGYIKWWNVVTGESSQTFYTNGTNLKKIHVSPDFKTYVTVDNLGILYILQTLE
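Material: reconstituted apoptosome with Apaf-1, cytochrome c, caspase-9, procaspase-3, dATP; medium: pH 7.5 Hepes buffer with CHAPS, BSA, DTT; also added: cytochrome c and DEVD-Rh110 substrate; timing: 30 min plus 50 min, RT; signal: Rh110 fluorescence intensity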
PfG6PD inh: PfG6PD enzyme inhibitors, primary screen, biochemical, fluorescence intensity, uHTS; actives 0.78% (n = 350,000); glucose-6-phosphate dehydrogenase-6-phosphogluconolactonase (Plasmodium falciparum 3D7); inhibition, % at 20 µM; PfGluPho enzyme, NADPH resazurin-diaphorase fluorescence;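 active = inhibition reaching at least a set limit at 20 µM in the primary screen, cut at about 59% in these data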;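 also: 0% = DMSO wells with substrate and 100% = DMSO wells lacking glucose-6-phosphate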
UBC13 inh: UBC13 polyubiquitin chain formation inhibitors, primary screen, biochemical, TR-FRET, uHTS. Ubiquitin-conjugating enzyme E2 N (Homo sapiens), P61088. inhibition, % at 20 µM. actives 0.47% (n = 330,000); in the data active = inhibition above about 45%, passing the limit was not always enough
ZTA DNA inh: ZTA (EBV) inhibition in EBNA-1 counter-screen | P03206 | ZTA-DNA binding, fluorescence polarization | inhibition, % at 11 µM | actives 0.15% (n = 320,000) | AID 2234; in the data active = inhibition above about 33%
PfM18AAP inh-2: PfM18AAP inhibitors, malaria aminopeptidase, confirmation, biochemical, QFRET, recombinant enzyme, triplicate; shares compounds with PfM18AAP inh-1; H-Glu-NHMec fluorogenic cleavage; inhibition, % at 7.35 µM; actives 28% (n = 2,400); AID 2170, 2009;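 active = mean inhibition over replicate wells above the hit cutoff set for the earlier primary screen, cut at about 29% in these data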;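 also: 0% = median of test compound wells and 100% = 2 mM ZnCl2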
CTSL1 confirm: cathepsin L1 inhibitors, retest, confirmation, counter-screen for PFM18AAP inhibitor project, biochemical, QFRET, triplicate. shares compounds with PfM18AAP inh-1. purified cathepsin L1, Z-Leu-Arg-MCA fluorescence. inhibition, % at 5.96 µM. 2,400 tested, under 10 active. AID 2178, 2009;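 active = average inhibition across replicates above the hit cutoff set in the earlier primary screen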;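 also: 0% = median of test compound wells and 100% = Z-Phe-Ala-diazomethylketone 1 µM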
* marks the source's active call; other numbers are inactive results; x = not tested or not shown. Compounds with a hit are over-represented: about 2.9% of the library has one in this group of screens.

SMILES | PfM18AAP inh-1 | EBNA-1 inhibitor | Apaf-1 inh | PfG6PD inh | UBC13 inh | ZTA DNA inh | PfM18AAP inh-2 | CTSL1 confirm
O=c1cc(-c2ccc(Cl)cc2)oc(=O)[nH]1 | -14.6 | -5.0 | 5.3 | -10.4 | 2.2 | -0.2 | x | x
CC(=O)c1sc2nsc(SCCN3CCCC3)c2c1N | 32.0* | -2.2 | -5.6 | 39.1 | 0.6 | 15.9 | -38.9 | 0.0
O=C(C1=C[C@@H](c2ccc3c(c2)OCO3)C[C@@H](OCc2ccc(CO)cc2)O1)N1CCOCC1 | 4.7 | 14.7 | -0.2 | 0.0 | 3.0 | 8.5 | x | x
CN(C)C(=S)c1ccc(N(C)C)cc1 | 14.6 | 18.5 | -23.5 | 40.2 | 10.4 | 28.6 | x | x
COc1cccc(NC(=O)CSc2nnc(-c3ccco3)c(-c3ccco3)n2)c1 | 7.2 | -0.3 | 23.9 | 34.8 | -5.0 | 1.6 | x | x
O=C1NN(c2ccccc2)C(=O)/C1=C\c1coc2ccc(O)cc2c1=O | 36.6* | -2.5 | 5.4 | 4.5 | -5.1 | -1.0 | -3.9 | -6.3
O=C1c2ccccc2C(=O)N1CCSc1ncn[nH]1 | 21.0 | 5.3 | -10.7 | -20.6 | 5.8 | -0.5 | x | x
COc1ccc(/C=N/NC(=S)Nc2ccccc2)cc1COc1ccc(Br)cc1 | -3.0 | 1.9 | -12.9 | -6.1 | -14.6 | 11.5 | x | x
C/C(=N\Nc1ccc2nncn2n1)c1ccccn1 | 40.0* | -0.9 | -3.4 | -10.0 | -11.4 | -13.4 | -19.7 | 0.1
Nc1ccc2c(c1)C(=O)c1ccccc1-2 | x | -2.9 | -2.2 | 4.9 | -102.3 | 0.3 | x | x
C(=N\Nc1ccc2nncn2n1)/c1ccccn1 | 41.0* | 0.8 | -21.7 | -12.8 | -9.5 | -1.6 | -5.0 | -4.8
O=c1c2ccccc2sc2ccc(NCCCN3CCOCC3)cc12 | x | -2.0 | 28.4 | 35.3 | -31.2 | -7.2 | x | x
O=C(O)C1CCN(C(=O)CCN2C(=O)S/C(=C\c3ccccc3)C2=O)CC1 | 37.0* | -1.5 | -3.1 | -12.2 | -6.1 | 3.9 | -44.9 | 7.8
O=C1CSC(=S)N1/N=C/c1cccnc1 | 35.2* | -0.8 | -17.3 | 24.7 | -6.9 | -10.2 | 11.2 | 0.1
Cc1cc(N/N=C/c2ccc(O)cc2O)nc(-n2nc(C)cc2C)n1 | 50.8* | -7.0 | x | 25.9 | x | -10.6 | 33.3* | 0.7
CNC(=O)c1c(NC(=O)c2ccc(N3C(=O)CCC3=O)cc2)sc2c1CCCC2 | 4.3 | -7.5 | -0.9 | 6.1 | -2.2 | 14.6 | x | x
Cc1ccc(C(=O)NN2CCOCC2)cc1[N+](=O)[O-] | -2.5 | 0.5 | -1.6 | 5.2 | 0.2 | 6.7 | x | x
CN(CC(=O)O)c1ccc(C(F)(F)F)cc1[N+](=O)[O-] | -1.2 | x | 8.1 | -18.4 | -5.1 | x | x | x
COc1cc([N+](=O)[O-])ccc1NC(=O)NNC(=O)c1sccc1C | 52.7* | -2.9 | -60.3 | -16.9 | -2.5 | -7.3 | 44.6* | -1.9
Nn1cnnc1N/N=C/c1ccc(Cl)cc1Cl | 48.5* | x | 2.5 | 35.5 | -3.9 | x | -21.2 | 0.8
COc1cccc(NC2=C(NCCO)C(=O)c3ccccc3C2=O)c1 | 6.5 | -7.3 | 16.0 | 7.4 | -93.1 | -3.5 | x | x
Cc1nnc(SCC(=O)NNC(=O)CC#N)[nH]c1=O | 42.7* | -2.1 | -11.3 | -5.2 | 4.8 | 1.8 | 27.6 | 3.9
COCCCNC(=S)N/N=C/c1ccc(O)cc1O | 35.8* | -6.0 | -16.0 | -5.8 | 4.0 | -0.6 | 7.0 | -0.2
CCOC(=O)CNC(=O)CSc1nc(-c2ccc(C)cc2)ns1 | -6.9 | -3.8 | -13.6 | 4.7 | -0.5 | -7.0 | x | x
COCCNC(=O)CSc1nc2ccccc2c(=O)n1CCC(=O)N1CCN(c2ccccc2)CC1 | -1.3 | -10.6 | -9.9 | 1.2 | 8.6 | -8.3 | x | x
SMILES | PfM18AAP inh-1 | EBNA-1 inhibitor | Apaf-1 inh | PfG6PD inh | UBC13 inh | ZTA DNA inh | PfM18AAP inh-2 | CTSL1 confirm
Cc1ccccc1/C=N/N1C(=O)CSC1=S | 34.9* | 13.4 | 4.1 | -5.5 | -4.5 | -0.3 | -9.2 | 2.6
Cc1ccc(/C=N/Nc2cn[nH]c(=O)n2)o1 | 48.3* | 1.0 | -8.8 | 9.7 | -15.0 | 0.4 | 5.2 | 3.5
Cc1ccccc1NC(=O)COC(=O)c1ccc(C)c(S(=O)(=O)N2CCCCC2)c1 | x | x | x | -3.8 | x | x | x | x
Oc1cccc(NC(=S)Nc2ccccc2)c1 | 21.8 | 9.7 | -4.7 | -8.8 | 9.8 | 12.6 | -46.9 | 1.9
Cc1cccc(C(=O)OCC(=O)N(C)c2ccccc2)c1C | -1.6 | 1.3 | 10.3 | -10.7 | 3.4 | -13.8 | x | x
Oc1c(/C=N/c2ncn[nH]2)ccc2ccccc12 | 63.7* | 4.0 | 13.8 | 30.8 | 1.6 | -4.2 | 52.1* | -4.1
O=C(O)c1ccc2[nH]c3c(c2c1)CSCC3 | -11.9 | 12.3 | -7.8 | 14.2 | 17.1 | 8.8 | x | x
COc1ccc2sc(-c3ccc(N(C)C)cc3)c(-c3cnc(OC)nc3)c2c1 | x | x | 19.6 | 14.2 | 32.1 | 9.2 | x | x
CCCn1nnnc1NC(=O)c1ccc(C)cc1Cl | 0.5 | 14.2 | -11.6 | -20.2 | -5.0 | 29.4 | x | x
CCC(CC)C(=O)Nc1cccc(C(=O)Nc2ccc(S(=O)(=O)Nc3ccc(C)cc3)cc2)c1 | -3.7 | 1.2 | 17.9 | 13.8 | -1.6 | -19.5 | x | x
O=C(Nc1ccc(Cl)cc1)Nn1cnnc1 | 67.7* | x | -9.4 | -2.5 | 1.5 | x | 57.2* | -0.5
Cc1n[nH]c(=S)n(/N=C/c2cccc([N+](=O)[O-])c2)c1=O | 6.0 | -3.8 | -18.8 | -6.8 | 12.1 | -4.9 | x | x
CC(=O)N1CC[n+]2c(-c3ccc(Cl)cc3)csc21 | 38.8* | 18.9 | -9.3 | 56.9 | 2.5 | -1.3 | 4.8 | -10.4
COc1ccc(C(=O)n2cnc(N)n2)cc1 | 33.6* | -5.3 | 7.8 | -1.5 | 0.9 | -9.9 | 53.8* | -0.6
CCC(=O)Nc1nc2ccc(NC(=O)COc3ccccc3)cc2s1 | 43.4* | 4.3 | -2.1 | -2.9 | 0.4 | 3.3 | -42.1 | -9.7
CCCCn1c(O)c(/C=C2\C=Nc3ccccc32)c(=O)[nH]c1=O | 39.7* | -0.9 | 10.2 | 6.9 | -20.1 | -7.2 | 12.9 | 1.9
